The source of these data is ChEMBL document CHEMBL1123648, “Synthesis, chemical reactivity, and antileukemic activity of 5-substituted 6,7-bis(hydroxymethyl)pyrrolo[1,2-c]thiazole biscarbamates and the corresponding sulfoxides and sulfones” (1987).

The ILS is how much longer treated animals lived than controls.

Molecules are shown by their SMILES.

The nature of assay [1]: Percent increase in life span of test animals compared to untreated tumor-bearing control group C animals at a dose of 25 mg/kg. It counts as functional. The conditions noted are these: Mus musculus.
Assay [2] in a line: Percent increase in life span of test animals compared to untreated tumor-bearing control group C animals at a dose of 12.5 mg/kg. Type of assay: functional. The conditions noted are these: Mus musculus.
Assay [3] in a line: Toxicity day survivors expressed as number of animals that survived to day five/ number of test animals under control group A at a dose of 50 mg/kg; 6 survived out of 6. It counts as functional, Mus musculus.
A short description of assay [4]: Log cell population relative to cell population at the beginning of treatment compared to control group C at a dose of 100 mg/kg. Type of assay: functional, Mus musculus.
Assay [5] in a line: Percent increase in life span of test animals compared to untreated tumor-bearing control group A animals at a dose of 6.25 mg/kg. Type of assay: functional. The conditions noted are these: Mus musculus.
Assay [6] is described as follows: Percent increase in life span of test animals compared to untreated tumor-bearing control group A animals at a dose of 25 mg/kg. It counts as functional. The conditions noted are these: Mus musculus.
A short description of assay [7]: Toxicity day survivors expressed as number of animals that survived to day five/ number of test animals under control group B at a dose of 100 mg/kg; 6 survived out of 6. Type of assay: functional, Mus musculus.
Assay [8] can be described thus: Antileukemic activity against Murine P388 lymphocytic leukemia, body weight difference of the test animals compared to control group A animals at a dose of 50 mg/kg. The arrangement: unit not given here. Type of assay: functional, Mus musculus. The method, boiled down:
(§1)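 CD2F1 mice implanted intraperitoneally with ascitic fluid carrying ca. 1×10^6 P388 cells, under the NCI protocol. Dosing was intraperitoneal, starting 24 h after inoculation, then every 24 h for five doses in total. The body weight difference of treated mice is taken against untreated controls. Toxicity day survivors are the mice alive at day five out of those tested.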

Assay [9] in a line: Toxicity day survivors expressed as number of animals that survived to day five/ number of test animals under control group C at a dose of 25 mg/kg; 6 survived out of 6. It counts as functional, Mus musculus.
Assay [10] relates to P388. As to the kind of experiment: Log cell population relative to cell population at the beginning of treatment compared to control group B at a dose of 25 mg/kg. Type of assay: functional, Mus musculus.
The nature of assay [11]: Percent increase in life span of test animals compared to untreated tumor-bearing control group A animals at a dose of 100 mg/kg. Type of assay: functional. Conditions: Mus musculus.
Assay [12] concerns P388. As to the kind of experiment: Log cell population relative to cell population at the beginning of treatment compared to control group C at a dose of 50 mg/kg. It counts as functional, Mus musculus.
Assay [13] can be described thus: Antileukemic activity against Murine P388 lymphocytic leukemia, body weight difference of the test animals compared to control group B animals at a dose of 25 mg/kg. Type of assay: functional, Mus musculus. The arrangement: unit not given here. An outline of the steps:
as §1

The subject of assay [14] is P388. The assay is described as follows: Log cell population relative to cell population at the beginning of treatment compared to control group C at a dose of 25 mg/kg. It counts as functional, Mus musculus.
A short description of assay [15]: Percent increase in life span of test animals compared to untreated tumor-bearing control group C animals at a dose of 6.25 mg/kg. Type of assay: functional. Conditions: Mus musculus.
A short description of assay [16]: Antileukemic activity against Murine P388 lymphocytic leukemia and toxicity day survivors expressed as number of animals that survived to day five/ number of test animals under control group C at a dose of 50 mg/kg; 6 survived out of 6. Type of assay: functional, Mus musculus.
The nature of assay [17]: Percent increase in life span of test animals compared to untreated tumor-bearing control group B animals at a dose of 6.25 mg/kg. It counts as functional. The conditions noted are these: Mus musculus.

For the compound `CC(C)NC(=O)OCc1c(COC(=O)NC(C)C)c(-c2ccc(Cl)c(Cl)c2)n2c1CCC2`, the values for the ILS at 25 mg/kg in assay [1] and in [6] were 55% and 75%, respectively. Also, in [2], the ILS at 12.5 mg/kg is 32%. Besides, the TDS in [3], in [7], in assay [9] and in assay [16] was 6 throughout. Also, the KE in [4] is over 6.68; in the assay with P388 [10], 3.01; in the assay on P388 [12], 5.27; in the assay on P388 [14], 1.85. Also, the ILS at 6.25 mg/kg came out at 51% in [5], 26% in [15] and 41% in assay [17]. Besides, the results for the BWD in assay [8] and in assay [13] were -2.6 and -2.2, respectively. The increase in lifespan (ILS) at 100 mg/kg in assay [11] was 48%.
